# Test results: ChEMBL document CHEMBL4387709, “Discovery of Quinoline Analogues as Potent Antivirals against Enterovirus D68 (EV-D68)” (J Med Chem, 2019)
# pEC50: −log10 of the molar value. Calls of active or inactive are those of the source. No cut-off for these calls is given here.
# Tests used:
# [1] = tested on: enterovirus D68; test: Antiviral activity against Enterovirus D68 US/KY/14-18953 infected in human RD cells assessed as inhibition of virus-induced cytopathic effect incubated for 5 mins under shaking condition and measured after 3 days by neutral red dye-based photometric method; format: functional, organism-based; details: Enterovirus D, US/KY/14-18953, RD
# How it was run: (§1)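 RD cells seeded one day ahead to ~90% confluence, PBS (Mg/Ca) wash, infected at ~MOI 0.01 with EV-D68 in DMEM/2% FBS/30 mM MgCl2 at 33 °C, 5% CO2. Compounds and 1% P/S added after 1 h. Plates shaken ~5 min, held 3 days, viable cells stained with neutral red (66 µg/ml), A540 read. EC50 from dose-response fits, triplicates.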
# [2] = tested on: RD; test: Inhibition of 2C protein in Enterovirus D68 US/KY/14-18953 infected in human RD cells assessed as reduction of VP1 expression at 1 uM measured at 9 hrs post infection by Western blot analysis; format: cell-based
# How it was run: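 Equal protein separated and blotted to PVDF. Probed with rabbit anti-VP1 and mouse anti-GAPDH (1:3,000), HRP secondary, chemiluminescent detection. Mean of two independent experiments ± SD.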
# [3] = tested on: RD; test: Inhibition of 2C protein in Enterovirus D68 US/KY/14-18953 infected in human RD cells assessed as reduction of VP1 expression at 1 uM measured at 9 hrs post infection by DAPI-staining based microscopy; format: cell-based
# How it was run: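 Fixed at 9 hpi (4% formaldehyde), 0.2% Triton X-100 permeabilized, blocked with 10% bovine serum. Stained with rabbit anti-VP1 plus Alexa-488 secondary, nuclei with 300 nM DAPI. Confocal microscopy.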
# [4] = tested on: RD; test: Inhibition of 2C protein in Enterovirus D68 US/KY/14-18953 infected in human RD cells assessed as reduction of viral RNA synthesis at 1 uM measured at 9 hrs post infection by reagent-based RT-qPCR method relative to control; format: cell-based
# How it was run: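 DNase-treated. 1.2 µg reverse-transcribed with oligo(dT)18. qPCR run 95 °C 10 min, then 40 cycles of 95 °C 15 s/60 °C 60 s, with melt curve. Compared with DMSO control, one-way ANOVA, mean of two experiments ± SD.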
# [5] = tested on: enterovirus D68; test: Antiviral activity against Enterovirus D68 US/MO/14-18947 infected in human RD cells assessed as inhibition of virus-induced cytopathic effect incubated for 5 mins under shaking condition and measured after 3 days by neutral red dye-based photometric method; format: functional, organism-based; details: Enterovirus D, US/MO/14-18947, RD; how it was run: as §1
# [6] = tested on: enterovirus D68; test: Antiviral activity against Enterovirus D68 US/MO/14-18949 infected in human RD cells assessed as inhibition of virus-induced cytopathic effect incubated for 5 mins under shaking condition and measured after 3 days by neutral red dye-based photometric method; format: functional, organism-based; details: Enterovirus D, US/MO/14-18949, RD; how it was run: as §1
# [7] = Selectivity index, ratio of CC50 for human RD cells to EC50 for Enterovirus D68 US/MO/14-18949 infected in RD human cells; format: toxicity, cell-based; details: read-out: Ratio CC50/EC50
# [8] = Selectivity index, ratio of CC50 for human RD cells to EC50 for Enterovirus D68 US/IL/14-18956 infected in human RD cells; format: toxicity, cell-based; details: read-out: Ratio CC50/EC50
# How it was run: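 RD cells in DMEM with 10% FBS were infected at about 90% confluency at MOI about 0.01, giving full CPE by 3 days, in DMEM with 2% FBS and 30 mM MgCl2 at 33 °C. Compounds and P/S were added 1 h after infection. Viability was read by neutral red uptake (A540). CC50 came from uninfected cells. Means were from triplicates, and SI = CC50/EC50.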
# [9] = tested on: enterovirus D68; test: Antiviral activity against Enterovirus D68 […] infected in human RD cells assessed as inhibition of virus-induced cytopathic effect incubated for 5 mins under shaking condition and measured after 3 days by neutral red dye-based photometric method; format: functional, organism-based; details: Enterovirus D; how it was run: as §1
# [10] = tested on: HeLa; test: Cytotoxicity against human HeLa cells after 3 days by neutral red dye-based photometric method; format: cell-based; details: 72 h
# How it was run: (§2)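 Uninfected cells run as in the CPE assay (33 °C, 3 days, same media) with compound. Viability by neutral red staining and 540 nm absorbance. CC50 from dose-response curves, triplicate experiments.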
# [11] = tested on: A 172; test: Cytotoxicity against human A172 cells after 3 days by neutral red dye-based photometric method; format: cell-based; details: a 172, 72 h; how it was run: as §2
# [12] = Selectivity index, ratio of CC50 for human A172 cells to EC50 for Enterovirus D68 US/KY/14-18953 infected in human A172 cells; format: toxicity, cell-based; details: read-out: Ratio CC50/EC50
# How it was run: (§3)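 A172 cells kept in DMEM with 10% FBS and 1% P/S, grown to about 90% confluency, then infected at MOI about 0.3 in DMEM with 2% FBS and 30 mM MgCl2 at 33 °C. After 1 h, P/S and compounds were added. Viable cells were stained with neutral red after 3 days (A540). CC50 came from the same assay without virus. EC50 and CC50 were fitted from triplicate dose-response data, and SI = CC50/EC50.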
# [13] = tested on: enterovirus D68; test: Antiviral activity against Enterovirus D68 US/KY/14-18953 infected in human SH-SY5Y cells assessed as inhibition of virus-induced cytopathic effect incubated for 5 mins under shaking condition and measured after 3 days by neutral red dye-based photometric method; format: functional, organism-based; details: Enterovirus D, US/KY/14-18953, SH-SY5Y
# How it was run: (§4)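 Virus at ~MOI 1 applied to SH-SY5Y cells (50% DMEM/50% F-12, 10% FBS) at ~90% confluence in DMEM/2% FBS/30 mM MgCl2 at 33 °C. Compounds added after 1 h with 1% P/S, shaken ~5 min, incubated 3 days. Viability read by neutral red uptake (A540). EC50 fitted from dose-response, triplicate.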
# [14] = tested on: enterovirus D68; test: Antiviral activity against Enterovirus D68 US/MO/14-18947 infected in human A172 cells assessed as inhibition of virus-induced cytopathic effect incubated for 5 mins under shaking condition and measured after 3 days by neutral red dye-based photometric method; format: functional, organism-based; details: Enterovirus D, US/MO/14-18947, A 172
# How it was run: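 A172 cells (DMEM, 10% FBS) grown ~90% confluent, infected with EV-D68 at ~MOI 0.3 in DMEM/2% FBS/30 mM MgCl2 and kept at 33 °C. P/S and compounds added 1 h later. Brief orbital shaking, then 3-day incubation. Neutral red staining with 540 nm absorbance. EC50 from best-fit dose-response curves in triplicate.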
# [15] = Selectivity index, ratio of CC50 for human A172 cells to EC50 for Enterovirus D68 US/MO/14-18947 infected in human A172 cells; format: toxicity, cell-based; details: read-out: Ratio CC50/EC50; how it was run: as §3
# [16] = tested on: enterovirus D68; test: Antiviral activity against Enterovirus D68 US/MO/14-18947 infected in human SH-SY5Y cells assessed as inhibition of virus-induced cytopathic effect incubated for 5 mins under shaking condition and measured after 3 days by neutral red dye-based photometric method; format: functional, organism-based; details: Enterovirus D, US/MO/14-18947, SH-SY5Y; how it was run: as §4
# [17] = Selectivity index, ratio of CC50 for human SH-SY5Y cells to EC50 for Enterovirus D68 US/MO/14-18947 infected in human SH-SY5Y cells; format: toxicity, cell-based; details: read-out: Ratio CC50/EC50
# How it was run: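 SH-SY5Y cells grown in 50% DMEM/50% F-12 with 10% FBS and 1% P/S to about 90% confluency, then infected at MOI about 1 in DMEM with 2% FBS and 30 mM MgCl2 at 33 °C. Compounds were added after 1 h. Neutral red staining was read at 540 nm after 3 days. CC50 came from uninfected cells under the same conditions. Values were triplicate dose-response fits, and SI = CC50/EC50.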
structure (smiles),measurement,setting,value
O=C(NCCN1CCCC1)c1cc(-c2cccs2)nc2ccccc12,pEC50,[1],7.22
same,inhibition,[2],Active
same,inhibition,[3],Active
same,inhibition,[4],> 99%
same,pEC50,[5],7.22
same,pEC50,[6],7.30
same,selectivity ratio,[7],800
same,selectivity ratio,[8],800
same,pEC50,[9],7.15
same,CC50,[10],41700 nM
same,CC50,[11],65400 nM
same,selectivity ratio,[12],1310
same,pEC50,[13],7.00
same,pEC50,[14],6.70
same,selectivity ratio,[15],327
same,pEC50,[16],7.70
same,selectivity ratio,[17],4660
